Laboratory results taken from ChEMBL document CHEMBL1926665, “Anti-AIDS agents 85. Design, synthesis, and evaluation of 1R,2R-dicamphanoyl-3,3-dimethyldihydropyrano-[2,3-c]xanthen-7(1H)-one (DCX) derivatives as novel anti-HIV agents” (Eur J Med Chem, 2012).

Assays:
[1] = Cytotoxicity against human TZM-bl cells by CytoTox-Glo assay; type: cell-based
[2] = tested on: Human immunodeficiency virus 1; test: Antiviral activity against wild type HIV1 NL4-3 infected in human TZM-bl cells after 48 hrs by luciferase reporter gene assay; type: functional, organism-based; conditions: Human immunodeficiency virus 1, NL4-3, TZM-bl
How it was run: (§1)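 Single-round infection of TZM-bl cells (NL4-3 or RTMDR1 strain), with luciferase reporter read-out. Virus at 200 TCID50 was mixed with eight four-fold serial dilutions of sample in growth medium, then incubated 48 h. Luciferase was read by luminometer. EC50 is the concentration giving a 50% drop in RLU versus virus control after background subtraction. Values are means of at least three independent experiments.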

[3] = Selectivity index, ratio of CC50 for human TZM-bl cells to EC50 for wild type HIV1 NL4-3 infected in human TZM-bl cells; type: toxicity, cell-based; conditions: read-out: Ratio CC50/EC50
How it was run: (§2)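 Selectivity index is CC50 ÷ EC50. CC50 came from the CytoTox-Glo cytotoxicity kit run per the maker's protocol in TZM-bl cells. EC50 came from the 48 h single-round TZM-bl luciferase infection assay (200 TCID50 virus, eight four-fold dilutions) against the NL4-3 or RTMDR1 strain. Values are averaged from at least three independent experiments.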

[4] = tested on: Human immunodeficiency virus 1; test: Ratio of 2-EDCP EC50 to compound EC50 for wild type HIV1 NL4-3 infected in human TZM-bl cells; type: functional
[5] = tested on: Human immunodeficiency virus 1; test: Antiviral activity against drug-resistance HIV1 RTMDR1 infected in human TZM-bl cells after 48 hrs by luciferase reporter gene assay; type: functional, organism-based; conditions: Human immunodeficiency virus 1, RTMDR1, TZM-bl; how it was run: as §1
[6] = Selectivity index, ratio of CC50 for human TZM-bl cells to EC50 for drug-resistance HIV1 RTMDR1 infected in human TZM-bl cells; type: toxicity, cell-based; conditions: read-out: Ratio CC50/EC50; how it was run: as §2
[7] = tested on: Human immunodeficiency virus 1; test: Antiviral activity against drug-resistance HIV1; type: functional, organism-based
[8] = tested on: Human immunodeficiency virus 1; test: Antiviral activity against wild type HIV1; type: functional, organism-based

Structure (SMILES) | CC50 [1] [nM] | EC50 [2] [nM] | selectivity ratio [3] | Ratio EC50 [4] | EC50 [5] [nM] | selectivity ratio [6] | EC50 [7] [nM] | EC50 [8] [nM]
COc1cc2c(c3oc4cc(C#N)ccc4c(=O)c13)[C@@H](OC(=O)C13CCC(C)(C(=O)O1)C3(C)C)[C@@H](OC(=O)C13CCC(C)(C(=O)O1)C3(C)C)C(C)(C)O2 (stereo partly drawn) | 9080 | 200 | 45.4 |  |  |  |  | 
COc1cc2c(c3oc4ccc(C#N)cc4c(=O)c13)[C@@H](OC(=O)C13CCC(C)(C(=O)O1)C3(C)C)[C@@H](OC(=O)C13CCC(C)(C(=O)O1)C3(C)C)C(C)(C)O2 (stereo partly drawn) | > 13800 | 290 | > 47.8 |  |  |  |  | 
COc1cc2c(c3oc4ccccc4c(=O)c13)[C@@H](OC(=O)C13CCC(C)(C(=O)O1)C3(C)C)[C@@H](OC(=O)C13CCC(C)(C(=O)O1)C3(C)C)C(C)(C)O2 (stereo partly drawn) | > 14300 | 63 | > 227 | 1.5 | 74 | > 193 |  | 
COc1cc2c(c3oc4ccccc4/c(=N\O)c13)[C@@H](OC(=O)C13CCC(C)(C(=O)O1)C3(C)C)[C@@H](OC(=O)C13CCC(C)(C(=O)O1)C3(C)C)C(C)(C)O2 (stereo partly drawn) | > 13900 | 120 | > 118 |  |  |  |  | 
COc1cc2c(c3oc4c(C)cccc4c(=O)c13)[C@@H](OC(=O)C13CCC(C)(C(=O)O1)C3(C)C)[C@@H](OC(=O)C13CCC(C)(C(=O)O1)C3(C)C)C(C)(C)O2 (stereo partly drawn) | 4320 | 1520 | 2.84 |  |  |  |  | 
COc1cc2c(c3oc4cc(C)ccc4c(=O)c13)[C@@H](OC(=O)C13CCC(C)(C(=O)O1)C3(C)C)[C@@H](OC(=O)C13CCC(C)(C(=O)O1)C3(C)C)C(C)(C)O2 (stereo partly drawn) | > 14000 | 95 | > 147 |  | 363 | > 38.6 |  | 
COc1cc2c(c3oc4ccc(C)cc4c(=O)c13)[C@@H](OC(=O)C13CCC(C)(C(=O)O1)C3(C)C)[C@@H](OC(=O)C13CCC(C)(C(=O)O1)C3(C)C)C(C)(C)O2 (stereo partly drawn) | 11400 | 65 | 175 |  | 81 | 141 |  | 
COc1cc2c(c3oc4cccc(C)c4c(=O)c13)[C@@H](OC(=O)C13CCC(C)(C(=O)O1)C3(C)C)[C@@H](OC(=O)C13CCC(C)(C(=O)O1)C3(C)C)C(C)(C)O2 (stereo partly drawn) | 11600 | 150 | 77.3 |  | 370 | 31.4 |  | 
COc1ccc2c(=O)c3c(OC)cc4c(c3oc2c1)[C@@H](OC(=O)C12CCC(C)(C(=O)O1)C2(C)C)[C@@H](OC(=O)C12CCC(C)(C(=O)O1)C2(C)C)C(C)(C)O4 (stereo partly drawn) | > 13700 | 362 | > 37.8 |  |  |  |  | 
COc1ccc2oc3c4c(cc(OC)c3c(=O)c2c1)OC(C)(C)[C@H](OC(=O)C12CCC(C)(C(=O)O1)C2(C)C)[C@@H]4OC(=O)C12CCC(C)(C(=O)O1)C2(C)C (stereo partly drawn) | 10800 | 120 | 88.8 |  | 420 | 25.7 |  | 
COc1cccc2oc3c4c(cc(OC)c3c(=O)c12)OC(C)(C)[C@H](OC(=O)C12CCC(C)(C(=O)O1)C2(C)C)[C@@H]4OC(=O)C12CCC(C)(C(=O)O1)C2(C)C (stereo partly drawn) | 11600 | 1700 | 6.83 |  |  |  |  | 
COc1cc(C)c2c(=O)c3c(OC)cc4c(c3oc2c1)[C@@H](OC(=O)C12CCC(C)(C(=O)O1)C2(C)C)[C@@H](OC(=O)C12CCC(C)(C(=O)O1)C2(C)C)C(C)(C)O4 (stereo partly drawn) | > 26800 | 140 | > 192 |  |  |  |  | 
COc1cc2c(c3oc4cccc(O)c4c(=O)c13)[C@@H](OC(=O)C13CCC(C)(C(=O)O1)C3(C)C)[C@@H](OC(=O)C13CCC(C)(C(=O)O1)C3(C)C)C(C)(C)O2 (stereo partly drawn) | 8100 | 330 | 24.5 |  |  |  |  | 
COc1cc2c(c3oc4c(F)cccc4c(=O)c13)[C@@H](OC(=O)C13CCC(C)(C(=O)O1)C3(C)C)[C@@H](OC(=O)C13CCC(C)(C(=O)O1)C3(C)C)C(C)(C)O2 (stereo partly drawn) | 7800 | 230 | 33.9 |  |  |  |  | 
COc1cc2c(c3oc4ccc(F)cc4c(=O)c13)[C@@H](OC(=O)C13CCC(C)(C(=O)O1)C3(C)C)[C@@H](OC(=O)C13CCC(C)(C(=O)O1)C3(C)C)C(C)(C)O2 (stereo partly drawn) | 26000 | 100 | 260 |  | 160 | 162 |  | 
COc1cc2c(c3oc4cccc(F)c4c(=O)c13)[C@@H](OC(=O)C13CCC(C)(C(=O)O1)C3(C)C)[C@@H](OC(=O)C13CCC(C)(C(=O)O1)C3(C)C)C(C)(C)O2 (stereo partly drawn) | > 13900 | 62 | > 224 |  | 65 | > 214 |  | 
COc1cc2c(c3oc4ccc(Br)cc4c(=O)c13)[C@@H](OC(=O)C13CCC(C)(C(=O)O1)C3(C)C)[C@@H](OC(=O)C13CCC(C)(C(=O)O1)C3(C)C)C(C)(C)O2 (stereo partly drawn) | 9230 | 1470 | 6.83 |  |  |  |  | 
COc1cc2c(c3oc4ccc(CBr)cc4c(=O)c13)[C@@H](OC(=O)C13CCC(C)(C(=O)O1)C3(C)C)[C@@H](OC(=O)C13CCC(C)(C(=O)O1)C3(C)C)C(C)(C)O2 (stereo partly drawn) | > 25200 | 4530 | > 5.55 |  |  |  |  | 
CC1(C)Oc2ccc3c(=O)c4ccccc4oc3c2[C@@H](OC(=O)C23CCC(C)(C(=O)O2)C3(C)C)[C@H]1OC(=O)C12CCC(C)(C(=O)O1)C2(C)C (stereo partly drawn) | > 29800 | 308 | > 96.8 |  | 546 | > 54.6 |  | 
Cc1cc(=O)c2c(C)cc3c(c2o1)[C@@H](OC(=O)C12CCC(C)(C(=O)O1)C2(C)C)[C@@H](OC(=O)C12CCC(C)(C(=O)O1)C2(C)C)C(C)(C)O3 (stereo partly drawn) |  |  |  |  |  |  | 490 | 36
CCc1cc(=O)c2ccc3c(c2o1)[C@@H](OC(=O)C12CCC(C)(C(=O)O1)C2(C)C)[C@@H](OC(=O)C12CCC(C)(C(=O)O1)C2(C)C)C(C)(C)O3 (stereo partly drawn) | 12100 | 89 | 136 |  | 110 | 110 | 110 | 70
